What was measured:
Format in all cases: organism-based
Conditions in all cases: in vivo, other, 336 h
Vitis vinifera [1] = assay: Genotoxicity in Vitis vinifera exposed to compound through spray 4 times over 2 weeks assessed as relative adduct level A3 measured per 10^9 nucleotides using [32P]labeling based autoradiography relative to untreated control
Method in brief: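 Plants grown 2-6 weeks, groups of 2-4 sprayed four times over 2 weeks with label-rate formulations; water-sprayed controls. Leaf DNA kit-extracted. 10 µg DNA digested with micrococcal nuclease/spleen phosphodiesterase 4 h at 37 °C. NP1-enriched, then labeled with [γ-32P]ATP/T4 kinase 45 min at 37 °C. 2D PEI-cellulose TLC, imager readout. Samples spiked with 50 fmol HX-dG standard.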

Vitis vinifera [2] = assay: Genotoxicity in Vitis vinifera exposed to compound through spray 4 times over 2 weeks assessed as relative adduct level A2 measured per 10^9 nucleotides using [32P]labeling based autoradiography relative to untreated control
Method in brief: (§1)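 Plants (2–6 weeks grown), groups of 2–4, sprayed 4 times over 2 weeks with formulations diluted per label (chlorothalonil 1:256, carbaryl 1:64 in water); controls water-sprayed. DNA from 1 g leaf via DNeasy Maxi kit. 10 µg DNA digested with micrococcal nuclease/spleen phosphodiesterase (4 h, 37 °C), NP1-enriched (45 min, 37 °C), labelled with [γ-32P]ATP/T4 kinase (45 min, 37 °C).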

Vitis vinifera [3] = assay: Genotoxicity in Vitis vinifera exposed to compound through spray 4 times over 2 weeks assessed as relative adduct level A1 measured per 10^9 nucleotides using [32P]labeling based autoradiography relative to untreated control; method in brief: as §1
Cucumis sativus [4] = assay: Genotoxicity in Cucumis sativus (cucumber) exposed to compound through spray 4 times over 2 weeks assessed as relative adduct level A3 measured per 10^9 nucleotides using HX-dG internal standard using [32P]labeling based autoradiography relative to untreated control; method in brief: as §1
Cucumis sativus [5] = assay: Genotoxicity in Cucumis sativus (cucumber) exposed to compound through spray 4 times over 2 weeks assessed as relative adduct level A2 measured per 10^9 nucleotides using HX-dG internal standard using [32P]labeling based autoradiography relative to untreated control; method in brief: as §1
Cucumis sativus [6] = assay: Genotoxicity in Cucumis sativus (cucumber) exposed to compound through spray 4 times over 2 weeks assessed as relative adduct level A1 measured per 10^9 nucleotides using HX-dG internal standard using [32P]labeling based autoradiography relative to untreated control; method in brief: as §1
Cucumis sativus [7] = assay: Genotoxicity in Cucumis sativus (cucumber) exposed to compound through spray 4 times over 2 weeks assessed as relative adduct level A3 measured per 10^9 nucleotides using [32P]labeling based autoradiography relative to untreated control; method in brief: as §1
Cucumis sativus [8] = assay: Genotoxicity in Cucumis sativus (cucumber) exposed to compound through spray 4 times over 2 weeks assessed as relative adduct level A2 measured per 10^9 nucleotides using [32P]labeling based autoradiography relative to untreated control; method in brief: as §1
Cucumis sativus [9] = assay: Genotoxicity in Cucumis sativus (cucumber) exposed to compound through spray 4 times over 2 weeks assessed as relative adduct level A1 measured per 10^9 nucleotides using [32P]labeling based autoradiography relative to untreated control; method in brief: as §1
Phaseolus vulgaris [10] = assay: Genotoxicity in Phaseolus vulgaris (bush beans) exposed to compound through spray 4 times over 2 weeks assessed as relative adduct level A6 measured per 10^9 nucleotides using HX-dG internal standard using [32P]labeling based autoradiography relative to untreated control; method in brief: as §1
Phaseolus vulgaris [11] = assay: Genotoxicity in Phaseolus vulgaris (bush beans) exposed to compound through spray 4 times over 2 weeks assessed as relative adduct level A5 measured per 10^9 nucleotides using HX-dG internal standard using [32P]labeling based autoradiography relative to untreated control; method in brief: as §1
Phaseolus vulgaris [12] = assay: Genotoxicity in Phaseolus vulgaris (bush beans) exposed to compound through spray 4 times over 2 weeks assessed as relative adduct level A4 measured per 10^9 nucleotides using HX-dG internal standard using [32P]labeling based autoradiography relative to untreated control; method in brief: as §1
Phaseolus vulgaris [13] = assay: Genotoxicity in Phaseolus vulgaris (bush beans) exposed to compound through spray 4 times over 2 weeks assessed as relative adduct level A3 measured per 10^9 nucleotides using HX-dG internal standard using [32P]labeling based autoradiography relative to untreated control; method in brief: as §1
Phaseolus vulgaris [14] = assay: Genotoxicity in Phaseolus vulgaris (bush beans) exposed to compound through spray 4 times over 2 weeks assessed as relative adduct level A2 measured per 10^9 nucleotides using HX-dG internal standard using [32P]labeling based autoradiography relative to untreated control; method in brief: as §1
Phaseolus vulgaris [15] = assay: Genotoxicity in Phaseolus vulgaris (bush beans) exposed to compound through spray 4 times over 2 weeks assessed as relative adduct level A1 measured per 10^9 nucleotides using HX-dG internal standard using [32P]labeling based autoradiography relative to untreated control; method in brief: as §1
Phaseolus vulgaris [16] = assay: Genotoxicity in Phaseolus vulgaris (bush beans) exposed to compound through spray 4 times over 2 weeks assessed as relative adduct level A6 measured per 10^9 nucleotides using [32P]labeling based autoradiography relative to untreated control; method in brief: as §1
Phaseolus vulgaris [17] = assay: GenoToxicity in Phaseolus vulgaris (bush beans) exposed to compound through spray 4 times over 2 weeks assessed as relative adduct level A5 measured per 10^9 nucleotides using [32P]labeling based autoradiography relative to untreated control; method in brief: as §1
Phaseolus vulgaris [18] = assay: Genotoxicity in Phaseolus vulgaris (bush beans) exposed to compound through spray 4 times over 2 weeks assessed as relative adduct level A4 measured per 10^9 nucleotides using [32P]labeling based autoradiography relative to untreated control; method in brief: as §1
Phaseolus vulgaris [19] = assay: Genotoxicity in Phaseolus vulgaris (bush beans) exposed to compound through spray 4 times over 2 weeks assessed as relative adduct level A3 measured per 10^9 nucleotides using [32P]labeling based autoradiography relative to untreated control; method in brief: as §1
Phaseolus vulgaris [20] = assay: Genotoxicity in Phaseolus vulgaris (bush beans) exposed to compound through spray 4 times over 2 weeks assessed as relative adduct level A2 measured per 10^9 nucleotides using [32P]labeling based autoradiography relative to untreated control; method in brief: as §1
Phaseolus vulgaris [21] = assay: Genotoxicity in Phaseolus vulgaris (bush beans) exposed to compound through spray 4 times over 2 weeks assessed as relative adduct level A1 measured per 10^9 nucleotides using [32P]labeling based autoradiography relative to untreated control; method in brief: as §1
Glycine max [22] = assay: Genotoxicity in Glycine max (soybean) exposed to compound through spray 4 times over 2 weeks assessed as relative adduct level A6 measured per 10^9 nucleotides using HX-dG internal standard using [32P]labeling based autoradiography relative to untreated control; method in brief: as §1
Glycine max [23] = assay: Genotoxicity in Glycine max (soybean) exposed to compound through spray 4 times over 2 weeks assessed as relative adduct level A5 measured per 10^9 nucleotides using HX-dG internal standard using [32P]labeling based autoradiography relative to untreated control; method in brief: as §1
Glycine max [24] = assay: Genotoxicity in Glycine max (soybean) exposed to compound through spray 4 times over 2 weeks assessed as relative adduct level A4 measured per 10^9 nucleotides using HX-dG internal standard using [32P]labeling based autoradiography relative to untreated control; method in brief: as §1
Glycine max [25] = assay: Genotoxicity in Glycine max (soybean) exposed to compound through spray 4 times over 2 weeks assessed as relative adduct level A3 measured per 10^9 nucleotides using HX-dG internal standard using [32P]labeling based autoradiography relative to untreated control; method in brief: as §1

Compound: N#Cc1c(Cl)c(Cl)c(Cl)c(C#N)c1Cl [CHLOROTHALONIL]
- Activity (Vitis vinifera [1]): 155
- Activity (Vitis vinifera [2]): 66
- Activity (Vitis vinifera [3]): 36
- Activity (Cucumis sativus [4]): 10667 cpm
- Activity (Cucumis sativus [5]): 12506 cpm
- Activity (Cucumis sativus [6]): 5420 cpm
- Activity (Cucumis sativus [7]): 229
- Activity (Cucumis sativus [8]): 268
- Activity (Cucumis sativus [9]): 116
- Activity (Phaseolus vulgaris [10]): 6051 cpm
- Activity (Phaseolus vulgaris [11]): 4410 cpm
- Activity (Phaseolus vulgaris [12]): 2814 cpm
- Activity (Phaseolus vulgaris [13]): 5038 cpm
- Activity (Phaseolus vulgaris [14]): 5697 cpm
- Activity (Phaseolus vulgaris [15]): 5901 cpm
- Activity (Phaseolus vulgaris [16]): 174
- Activity (Phaseolus vulgaris [17]): 127
- Activity (Phaseolus vulgaris [18]): 81
- Activity (Phaseolus vulgaris [19]): 145
- Activity (Phaseolus vulgaris [20]): 164
- Activity (Phaseolus vulgaris [21]): 169
- Activity (Glycine max [22]): 16472 cpm
- Activity (Glycine max [23]): 4613 cpm
- Activity (Glycine max [24]): 6823 cpm
- Activity (Glycine max [25]): 6932 cpm

Reference: ChEMBL document CHEMBL3045357, “DNA adducts as biomarkers for oxidative and genotoxic stress from pesticides in crop plants” (J Agric Food Chem, 2008)
